Test results: ChEMBL document CHEMBL1800057, “Discovery of dual inducible/neuronal nitric oxide synthase (iNOS/nNOS) inhibitor development candidate 4-((2-cyclobutyl-1H-imidazo[4,5-b]pyrazin-1-yl)methyl)-7,8-difluoroquinolin-2(1H)-one (KD7332) part 2: identification of a novel, potent, and selective series of benzimidazole-quinolinone …” (J Med Chem, 2010)

Columns and labels:
[1] = Plasma clearance in rhesus monkey at 3 mg/kg, iv and 10 mg/kg, po; type: ADME, organism-based, Macaca mulatta
Procedure, shortened: (§1)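 Rhesus pharmacokinetics: 3 mg/kg iv and 10 mg/kg po, HCl salt. Clp, t1/2, Vdss, Cmax, AUC, oral t1/2 and %F reported.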

[2] = Half life in rhesus monkey at 3 mg/kg, iv and 10 mg/kg, po; type: ADME, organism-based, Macaca mulatta; conditions: in vivo; procedure, shortened: as §1
[3] = Volume of distribution at steady state in rhesus monkey at 3 mg/kg, iv and 10 mg/kg, po; type: ADME, organism-based, Macaca mulatta; conditions: in vivo, read-out: Vdss; procedure, shortened: as §1
[4] = Cmax in rhesus monkey at 3 mg/kg, iv and 10 mg/kg, po; type: ADME, organism-based, Macaca mulatta; conditions: in vivo; procedure, shortened: as §1
[5] = AUC in rhesus monkey at 3 mg/kg, iv and 10 mg/kg, po; type: ADME, organism-based, Macaca mulatta; conditions: plasma; procedure, shortened: as §1
[6] = Half life in rhesus monkey at 10 mg/kg, po; type: ADME, organism-based, Macaca mulatta; set-up: dose 10 mg/kg, route oral; conditions: in vivo
[7] = Bioavailability in rhesus monkey at 3 mg/kg, iv and 10 mg/kg, po; type: ADME, organism-based, Macaca mulatta; conditions: in vivo; procedure, shortened: as §1
[8] = Plasma clearance in mouse at 3 mg/kg, iv and 10 mg/kg, po; type: ADME, organism-based
[9] = Volume of distribution at steady state in mouse at 3 mg/kg, iv and 10 mg/kg, po; type: ADME, organism-based; conditions: in vivo, read-out: Vdss
[10] = Cmax in mouse at 3 mg/kg, iv and 10 mg/kg, po; type: ADME, organism-based; conditions: in vivo
[11] = AUC in mouse at 3 mg/kg, iv and 10 mg/kg, po; type: ADME, organism-based; conditions: plasma
[12] = Half life in mouse at 10 mg/kg, po; type: ADME, organism-based; set-up: dose 10 mg/kg, route oral; conditions: in vivo
[13] = Oral bioavailability in mouse at 10 mg/kg; type: ADME, organism-based; conditions: in vivo
[14] = molecular target: Nitric oxide synthase, inducible (Homo sapiens, UniProt P35228); test: Inhibition of human iNOS expressed in HEK293 cells assessed as inhibition of nitric oxide production after 18 hrs using 2,3-diaminonaphthalene by fluorescence assay; type: cell-based
Procedure, shortened: (§2)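 HEK293 cells grown to ~70% confluence in DMEM/10% FBS with pen/strep, transiently transfected with 10 μg human or murine iNOS plasmid plus Fugene 6 for 4 h at 37 °C, 10% CO2. Cells replated at 5e5 cells/mL and dosed with compound at once; 1400W (100 μM final) as positive control. After 18 h, DAN (10 μg/mL final) in HCl (0.1 N final) added for 20 min at room temperature. Fluorescence read after NaOH (0.12 N final).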

Nitric oxide synthase 1 [15] = molecular target: T1, Nitric oxide synthase 1 (Homo sapiens, UniProt P29475); test: Inhibition of human nNOS expressed in HEK293 cells assessed as inhibition ionomycin induced nitric oxide production incubated for 24 hrs measured after 18 hrs of ionomycin challenge using 2,3-diaminonaphthalene by fluorescence assay; type: cell-based
Procedure, shortened: (§3)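 HEK293 cells transfected for 4 h at 37 °C with human nNOS (10 μg) or human eNOS (15 μg) plasmid (Fugene 6, 3:1). Cells replated at 5e5 cells/mL and dosed with compound at once; SEITU (100 μM final) as positive control. After 24 h, cells activated with A23187 (83 nM final) for eNOS or ionomycin (30 μM final) for nNOS. NO read 18 h later as nitrite-DAN fluorescence.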

Nitric oxide synthase 3 = molecular target: T2, Nitric oxide synthase 3 (Homo sapiens, UniProt P29474); test: Inhibition of human eNOS expressed in HEK293 cells assessed as inhibition A23187 induced nitric oxide production incubated for 24 hrs measured after 18 hrs of […] challenge using 2,3-diaminonaphthalene by fluorescence assay; type: cell-based; procedure, shortened: as §3
T2 sequence (P29474 whole entry): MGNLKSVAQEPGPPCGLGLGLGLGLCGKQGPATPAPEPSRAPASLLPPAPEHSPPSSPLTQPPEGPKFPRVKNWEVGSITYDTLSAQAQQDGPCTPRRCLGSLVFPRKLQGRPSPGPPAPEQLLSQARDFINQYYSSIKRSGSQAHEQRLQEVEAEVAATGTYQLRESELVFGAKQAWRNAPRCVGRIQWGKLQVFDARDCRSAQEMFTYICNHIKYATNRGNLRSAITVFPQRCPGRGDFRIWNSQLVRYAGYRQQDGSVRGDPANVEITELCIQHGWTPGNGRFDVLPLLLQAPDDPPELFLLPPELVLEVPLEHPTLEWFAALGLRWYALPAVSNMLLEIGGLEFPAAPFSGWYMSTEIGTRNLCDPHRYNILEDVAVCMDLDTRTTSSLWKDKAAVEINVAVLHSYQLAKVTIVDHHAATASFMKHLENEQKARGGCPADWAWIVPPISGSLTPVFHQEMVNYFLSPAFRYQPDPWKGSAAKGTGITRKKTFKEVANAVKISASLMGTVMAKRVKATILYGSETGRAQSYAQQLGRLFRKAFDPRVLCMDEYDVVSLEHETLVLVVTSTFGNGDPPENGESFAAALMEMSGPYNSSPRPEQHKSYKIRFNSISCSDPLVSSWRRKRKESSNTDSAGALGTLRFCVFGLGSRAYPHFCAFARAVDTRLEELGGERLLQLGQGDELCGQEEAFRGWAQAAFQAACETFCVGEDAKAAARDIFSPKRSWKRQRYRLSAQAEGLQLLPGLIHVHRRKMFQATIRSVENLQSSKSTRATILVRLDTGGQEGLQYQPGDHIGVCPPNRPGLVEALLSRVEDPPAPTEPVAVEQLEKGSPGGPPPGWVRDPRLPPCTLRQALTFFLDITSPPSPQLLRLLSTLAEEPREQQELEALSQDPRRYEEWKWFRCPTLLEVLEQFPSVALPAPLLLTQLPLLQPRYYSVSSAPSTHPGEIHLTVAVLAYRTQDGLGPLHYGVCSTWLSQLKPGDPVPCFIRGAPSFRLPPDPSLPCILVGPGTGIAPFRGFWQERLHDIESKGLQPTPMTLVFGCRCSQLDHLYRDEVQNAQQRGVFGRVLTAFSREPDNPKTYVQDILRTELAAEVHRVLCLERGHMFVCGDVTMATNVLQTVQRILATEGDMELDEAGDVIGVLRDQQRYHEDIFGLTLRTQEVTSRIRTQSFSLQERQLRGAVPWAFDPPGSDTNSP

Liver = test: Half life in mouse liver microsomes assessed as formation of oxidation product and glucuronide conjugate; type: ADME, Microsome
Procedure, shortened: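 Mouse liver microsomes run under combined phase I oxidation and phase II glucuronide conjugation; half-life reported in minutes.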

Homo sapiens [16] = organism: Homo sapiens; test: Ratio of IC50 for human eNOS to EC50 for human iNOS
Homo sapiens [17] = organism: Homo sapiens; test: Ratio of IC50 for human nNOS to EC50 for human iNOS
[18] = molecular target: T3, Nitric oxide synthase, inducible (Mus musculus, UniProt P29477); test: Inhibition of mouse iNOS expressed in HEK293 cells assessed as inhibition of nitric oxide production after 18 hrs using 2,3-diaminonaphthalene by fluorescence assay; type: cell-based; procedure, shortened: as §2
T3 sequence (P29477 whole entry): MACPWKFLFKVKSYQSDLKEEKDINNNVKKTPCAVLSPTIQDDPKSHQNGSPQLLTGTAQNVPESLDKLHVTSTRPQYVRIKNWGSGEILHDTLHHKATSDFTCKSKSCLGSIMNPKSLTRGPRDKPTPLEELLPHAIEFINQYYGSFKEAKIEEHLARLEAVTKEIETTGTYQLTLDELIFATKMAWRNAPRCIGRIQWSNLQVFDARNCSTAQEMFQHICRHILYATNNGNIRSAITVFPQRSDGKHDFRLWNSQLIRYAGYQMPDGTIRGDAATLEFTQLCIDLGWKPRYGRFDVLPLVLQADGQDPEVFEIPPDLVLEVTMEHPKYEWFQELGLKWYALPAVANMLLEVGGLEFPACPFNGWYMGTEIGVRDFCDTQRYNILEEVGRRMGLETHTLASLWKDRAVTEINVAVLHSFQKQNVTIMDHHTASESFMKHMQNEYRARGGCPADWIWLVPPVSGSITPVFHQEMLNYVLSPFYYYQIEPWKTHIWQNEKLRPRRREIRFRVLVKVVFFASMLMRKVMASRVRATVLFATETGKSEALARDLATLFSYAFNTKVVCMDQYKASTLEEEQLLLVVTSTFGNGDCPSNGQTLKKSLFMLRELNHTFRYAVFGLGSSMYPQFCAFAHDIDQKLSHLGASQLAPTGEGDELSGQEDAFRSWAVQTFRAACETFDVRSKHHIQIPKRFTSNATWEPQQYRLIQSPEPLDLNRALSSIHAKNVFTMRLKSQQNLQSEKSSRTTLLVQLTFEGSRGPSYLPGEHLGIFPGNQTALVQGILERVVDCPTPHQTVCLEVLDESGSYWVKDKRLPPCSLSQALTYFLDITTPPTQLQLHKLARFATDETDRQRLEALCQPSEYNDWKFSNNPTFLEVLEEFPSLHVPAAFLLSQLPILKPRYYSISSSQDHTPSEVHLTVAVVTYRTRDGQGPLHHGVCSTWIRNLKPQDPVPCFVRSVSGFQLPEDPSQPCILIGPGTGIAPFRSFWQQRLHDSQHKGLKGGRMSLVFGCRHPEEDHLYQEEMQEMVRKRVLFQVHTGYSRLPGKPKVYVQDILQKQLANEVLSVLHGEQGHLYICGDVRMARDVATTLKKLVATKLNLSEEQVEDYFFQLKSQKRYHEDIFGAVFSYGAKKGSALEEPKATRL

Mus musculus = test: Inhibition of LPS-induced iNOS activation in BALB/c mouse assessed as plasma nitrate levels at 30 mg/kg administered via oral gavage before LPS challenge measured after 6 to 8 hrs using 2,3-diaminonaphthalene by fluorescence assay relative to control; type: functional
Procedure, shortened: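 Male BALB/c mice dosed by oral gavage (90% PEG/5% Tween 80/5% PVP + 0.5% w/v CMC) immediately before LPS (10 mg/kg ip in 0.9% NaCl). Mice killed at 6 h. EDTA plasma analysed for nitrate and drug levels; nitrite measured by DAN fluorescence.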

[19] = Half life in mouse at 3 mg/kg, iv and 10 mg/kg, po; conditions: in vivo
[20] = molecular target: T4, Nitric oxide synthase 3 (Homo sapiens) (UniProt P29474); test: Inhibition of human eNOS expressed in HEK293 cells assessed as inhibition A23187 induced nitric oxide production at 100 uM incubated for 24 hrs measured after 18 hrs of […] challenge using 2,3-diaminonaphthalene by fluorescence assay; type: cell-based
T4 sequence (whole entry): T2 sequence (P29474 whole entry)

Nitric oxide synthase 1 [21] = molecular target: T1, Nitric oxide synthase 1; test: Inhibition of human nNOS expressed in HEK293 cells assessed as inhibition ionomycin induced nitric oxide production at 10 uM incubated for 24 hrs measured after 18 hrs of ionomycin challenge using 2,3-diaminonaphthalene by fluorescence assay; type: cell-based

T1 sequence (P29475 whole entry): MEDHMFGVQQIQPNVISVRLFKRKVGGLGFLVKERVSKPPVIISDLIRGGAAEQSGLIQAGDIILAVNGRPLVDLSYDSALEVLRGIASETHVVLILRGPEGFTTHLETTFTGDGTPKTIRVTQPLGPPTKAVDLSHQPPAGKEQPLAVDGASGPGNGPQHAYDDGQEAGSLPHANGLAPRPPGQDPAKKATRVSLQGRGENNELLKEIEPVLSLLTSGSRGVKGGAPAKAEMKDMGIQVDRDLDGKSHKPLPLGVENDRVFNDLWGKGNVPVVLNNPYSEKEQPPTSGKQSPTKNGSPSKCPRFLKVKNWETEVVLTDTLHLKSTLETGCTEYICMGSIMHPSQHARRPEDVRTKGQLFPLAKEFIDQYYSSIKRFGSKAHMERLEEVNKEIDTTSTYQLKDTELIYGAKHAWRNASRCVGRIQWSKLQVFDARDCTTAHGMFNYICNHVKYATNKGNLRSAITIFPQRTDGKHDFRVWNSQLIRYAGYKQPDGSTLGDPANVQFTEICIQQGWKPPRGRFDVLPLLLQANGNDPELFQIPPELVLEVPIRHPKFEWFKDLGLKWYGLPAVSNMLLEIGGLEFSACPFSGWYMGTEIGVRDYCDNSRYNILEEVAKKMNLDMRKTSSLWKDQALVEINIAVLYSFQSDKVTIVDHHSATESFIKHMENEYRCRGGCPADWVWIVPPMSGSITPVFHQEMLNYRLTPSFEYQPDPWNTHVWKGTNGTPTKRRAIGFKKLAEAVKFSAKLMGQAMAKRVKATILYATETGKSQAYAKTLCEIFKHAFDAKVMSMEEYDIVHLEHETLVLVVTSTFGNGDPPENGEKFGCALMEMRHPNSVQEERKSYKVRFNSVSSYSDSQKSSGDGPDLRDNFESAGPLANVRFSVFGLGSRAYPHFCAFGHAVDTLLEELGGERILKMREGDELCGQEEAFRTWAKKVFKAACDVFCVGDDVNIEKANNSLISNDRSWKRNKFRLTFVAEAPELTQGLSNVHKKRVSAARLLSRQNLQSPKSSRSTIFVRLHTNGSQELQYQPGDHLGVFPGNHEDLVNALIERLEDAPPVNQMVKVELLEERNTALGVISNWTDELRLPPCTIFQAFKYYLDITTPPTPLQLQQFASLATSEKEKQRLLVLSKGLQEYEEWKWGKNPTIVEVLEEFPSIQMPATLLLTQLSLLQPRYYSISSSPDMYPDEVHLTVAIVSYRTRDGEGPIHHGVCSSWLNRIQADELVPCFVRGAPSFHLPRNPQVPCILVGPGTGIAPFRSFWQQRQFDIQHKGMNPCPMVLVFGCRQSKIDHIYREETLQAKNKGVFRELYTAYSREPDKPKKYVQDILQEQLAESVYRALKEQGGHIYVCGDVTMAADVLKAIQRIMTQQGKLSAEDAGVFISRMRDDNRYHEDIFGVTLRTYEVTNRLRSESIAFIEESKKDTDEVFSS
Sequence of Nitric oxide synthase, inducible (Homo sapiens, UniProt P35228) (P35228 whole entry): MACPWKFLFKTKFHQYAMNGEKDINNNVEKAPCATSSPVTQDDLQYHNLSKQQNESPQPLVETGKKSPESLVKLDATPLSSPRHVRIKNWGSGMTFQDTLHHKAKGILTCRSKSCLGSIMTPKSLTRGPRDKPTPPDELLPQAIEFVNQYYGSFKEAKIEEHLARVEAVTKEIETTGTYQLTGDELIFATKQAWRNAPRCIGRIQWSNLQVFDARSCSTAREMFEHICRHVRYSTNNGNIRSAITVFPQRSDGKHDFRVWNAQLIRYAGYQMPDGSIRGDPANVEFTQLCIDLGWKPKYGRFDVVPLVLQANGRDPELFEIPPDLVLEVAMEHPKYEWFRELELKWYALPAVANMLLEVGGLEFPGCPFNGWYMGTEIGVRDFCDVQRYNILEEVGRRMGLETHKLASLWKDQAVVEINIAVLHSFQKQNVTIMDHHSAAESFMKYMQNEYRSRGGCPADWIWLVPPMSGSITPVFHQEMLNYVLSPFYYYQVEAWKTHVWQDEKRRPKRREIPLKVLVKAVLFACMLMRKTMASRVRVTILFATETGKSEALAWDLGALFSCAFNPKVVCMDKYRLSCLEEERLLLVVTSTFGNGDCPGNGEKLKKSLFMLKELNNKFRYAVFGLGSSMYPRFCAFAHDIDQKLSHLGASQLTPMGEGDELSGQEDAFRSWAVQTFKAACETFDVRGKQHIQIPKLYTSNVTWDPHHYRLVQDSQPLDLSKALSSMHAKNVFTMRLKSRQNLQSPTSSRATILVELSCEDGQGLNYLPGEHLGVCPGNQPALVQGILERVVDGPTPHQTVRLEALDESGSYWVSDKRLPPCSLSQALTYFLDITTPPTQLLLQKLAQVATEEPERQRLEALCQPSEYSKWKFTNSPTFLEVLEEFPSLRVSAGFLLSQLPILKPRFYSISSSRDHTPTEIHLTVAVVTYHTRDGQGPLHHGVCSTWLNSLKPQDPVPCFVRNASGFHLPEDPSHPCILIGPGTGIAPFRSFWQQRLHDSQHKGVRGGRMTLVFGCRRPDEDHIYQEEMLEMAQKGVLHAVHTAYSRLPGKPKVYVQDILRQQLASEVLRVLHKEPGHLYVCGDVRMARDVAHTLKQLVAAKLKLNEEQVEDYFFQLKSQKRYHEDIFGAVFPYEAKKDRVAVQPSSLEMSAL

`CC(C)Cc1nc2nccnc2n1Cc1cc(=O)[nH]c2c(F)c(F)ccc12.Cl` showed a clearance [1] of 18 mL/min/kg, a half-life [2] of 21 h and a Vd [3] of 19 L/kg. The Cmax [4] was 210 ng/mL, the AUC [5] was 3200 ng·h/mL and the half-life [6] was 15 h. The bioavailability [7] was 59%.

Molecule `Cc1ncsc1-c1nc2ccccc2n1Cc1cc(=O)[nH]c2c(F)c(F)ccc12` has a clearance [8] of 12 mL/min/kg, a Vd [9] of 1.2 L/kg and a Cmax [10] of 3800 ng/mL. It also gave an AUC [11] of 5670 ng·h/mL, a half-life [12] of 3.1 h and a bioavailability [13] of 39%. For the same molecule, the EC50 [14] was 1.8 µM, the EC50 (Nitric oxide synthase 1 [15]) was 1.5 µM and the EC50 (Nitric oxide synthase 3) was 6.8 µM. The t1/2 (Liver) was 1.63 h, the Ratio EC50 (Homo sapiens [16]) was 3.8 and the Ratio EC50 (Homo sapiens [17]) was 0.8. It also gave an EC50 [18] of 10.3 µM, an inhibition in vivo at 30 mg/kg (Mus musculus) of 30% and a half-life [19] of 2.3 h.

`O=c1cc(Cn2c(-c3ccccn3)nc3ccccc32)c2ccc(F)c(F)c2[nH]1` showed an EC50 [14] of 18 µM, an EC50 (Nitric oxide synthase 1 [15]) greater than 10 µM and an EC50 (Nitric oxide synthase 3) greater than 100 µM. For the same molecule, the t1/2 (Liver) was 1.1 h, the Ratio EC50 (Homo sapiens [16]) was greater than 6 and the Ratio EC50 (Homo sapiens [17]) was greater than 0.5. The inhibition [20] was less than 50% and the inhibition (Nitric oxide synthase 1 [21]) was less than 50%.
